# According to article PMC9080015 (RSC Advances, 2018):
# Experiments:
# CYP1A1 [1] = conditions: read-out: IC50 CYP1A1; cited from earlier work
# CYP1A2 = conditions: read-out: IC50 CYP1A2; recombinant human enzyme; cited from earlier work
# CYP1A1 [2] = target: T1, CYP1A1 (Homo sapiens, UniProt P04798); experiment: EROD assay, recombinant human CYP1A1 inhibition; assay type: biochemical
# T1 sequence (P04798 1-512): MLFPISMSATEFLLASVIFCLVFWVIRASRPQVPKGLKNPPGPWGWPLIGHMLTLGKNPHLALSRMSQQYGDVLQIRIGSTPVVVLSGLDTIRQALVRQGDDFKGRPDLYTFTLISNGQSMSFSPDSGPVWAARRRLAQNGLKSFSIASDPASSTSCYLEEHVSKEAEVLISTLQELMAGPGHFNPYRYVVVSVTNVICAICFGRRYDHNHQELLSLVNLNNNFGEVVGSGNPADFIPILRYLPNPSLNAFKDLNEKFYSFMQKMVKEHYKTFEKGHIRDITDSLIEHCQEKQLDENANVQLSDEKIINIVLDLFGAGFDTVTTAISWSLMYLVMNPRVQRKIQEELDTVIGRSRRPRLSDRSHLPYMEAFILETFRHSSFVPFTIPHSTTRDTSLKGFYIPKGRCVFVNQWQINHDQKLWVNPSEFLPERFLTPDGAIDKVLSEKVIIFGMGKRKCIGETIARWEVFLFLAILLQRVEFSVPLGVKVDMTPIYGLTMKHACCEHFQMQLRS
# Method in brief: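 Supersomes with P450 reductase. Test compound is taken from 10 mM DMSO stock into Tris–HCl pH 7.4 (final DMSO <1% v/v), at several concentrations. Methanol stop. Resorufin fluorescence read at ex 544/em 590 nm. IC50 from nonlinear regression, log(inhibitor) vs normalized response, variable slope.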
# recombinant human CYP1B1 = target: T2, recombinant human CYP1B1 (Homo sapiens, UniProt Q16678); experiment: EROD assay, recombinant human CYP1B1 inhibition; assay type: biochemical; conditions: selectivity for CYP1B1 over CYP1A1
# T2 sequence (Q16678 1-543): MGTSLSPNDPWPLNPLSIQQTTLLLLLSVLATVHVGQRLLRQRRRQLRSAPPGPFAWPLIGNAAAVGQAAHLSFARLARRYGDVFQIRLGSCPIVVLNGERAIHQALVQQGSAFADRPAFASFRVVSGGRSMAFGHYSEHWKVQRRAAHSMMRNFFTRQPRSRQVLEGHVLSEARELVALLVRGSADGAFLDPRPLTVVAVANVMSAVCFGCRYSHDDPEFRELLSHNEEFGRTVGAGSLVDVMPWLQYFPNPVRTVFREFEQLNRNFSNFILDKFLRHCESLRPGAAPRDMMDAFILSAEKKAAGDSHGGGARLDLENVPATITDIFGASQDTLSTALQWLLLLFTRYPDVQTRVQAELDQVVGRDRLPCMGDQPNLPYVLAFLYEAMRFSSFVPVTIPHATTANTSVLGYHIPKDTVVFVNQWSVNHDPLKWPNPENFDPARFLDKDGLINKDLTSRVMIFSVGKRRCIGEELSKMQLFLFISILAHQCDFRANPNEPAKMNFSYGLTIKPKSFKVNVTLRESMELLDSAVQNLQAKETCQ
# MCF-7/1B1 cells = assay type: cell-based, human
# Method in brief: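 MCF-7/1B1 cells were made by incubating parental MCF-7 with 10 nM TCDD for five days, then seeded at about 3000 cells/well in RPMI 1640/10% FBS for 24 h. Screen: 20 μM docetaxel alone or with 10 μM test compound. […] MTT read at 490 nm. Non-linear regression fit; mean ± SD of three independent measurements; Student's t test.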
# parental MCF-7 cells = experiment: MTT anti-proliferation assay in parental MCF-7 cells; assay type: cell-based; conditions: Homo sapiens, MCF7, read-out: IC50 of docetaxel in parental MCF-7 cells
# Method in brief: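 Parental MCF-7 cells were grown in RPMI 1640 with 10% FBS at 37 °C and 5% CO2. About 3000 cells/well were seeded and left 24 h, then exposed to six docetaxel concentrations. MTT read-out was absorbance at 490 nm. IC50 came from non-linear regression (log inhibitor vs normalized response, variable slope).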
smiles,measurement,setting,value
"O=c1cc(-c2ccccc2)oc2c1ccc1ccccc12 [ANF, α-Naphthoflavone]",IC50,CYP1A1 [1],0.06 µM
same,IC50,CYP1A1 [2],0.0628 µM
"COc1cc2c(=O)cc(-c3cccc(Br)c3)[nH]c2c2c(OC)cccc12 [Compound 5e, 2-(3-Bromophenyl)-6,10-dimethoxybenzo[h]quinolin-4(1H)-one]",IC50 ratio 1A1/1B1,recombinant human CYP1B1,5.5
same,antiproliferative activity of the compound alone,"MCF-7/1B1 cells; MCF-7/1B1 cells, varying concentrations, no docetaxel",a significant antiproliferative activity was not observed
"CC(=O)O[C@@]12CO[C@@H]1C[C@H](O)[C@@]1(C)C(=O)[C@H](O)C3=C(C)[C@@H](OC(=O)[C@H](O)[C@@H](NC(=O)OC(C)(C)C)c4ccccc4)C[C@@](O)([C@@H](OC(=O)c4ccccc4)[C@H]21)C3(C)C [docetaxel, reference compound]",IC50,parental MCF-7 cells,29.5 µM
same,fold resistance of MCF-7/1B1 cells to docetaxel versus parental MCF-7 cells,MCF-7/1B1 cells,5 fold
